ChEMBL document CHEMBL1134962, “Facilely accessible multidrug resistance modulator derived from sucrose” (2002)

Assays:
Assay type in all cases: functional, Homo sapiens
KB 3-1 [1] = test: Cytotoxicity against KB-3-1 cells was determined when administered at 1 ug/mL
Outline: (§1)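 Parental KB-3-1 cells grown in RPMI 1640 with glutamine, kanamycin and 10% newborn calf serum. 10,000 cells per well were preincubated 24 h at 37 °C in 5% CO2. The test sample was then added alone and incubated 48 h. MTT was added for 3 h, and the formazan was extracted with DMSO before the colorimetric read.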

KB 3-1 [2] = test: Cytotoxicity against KB-3-1 cells was determined when administered at 10 ug/mL; outline: as §1
KB 3-1 [3] = test: Cytotoxicity against KB-3-1 cells was determined when administered at 3 ug/mL; outline: as §1
KB [4] = test: Percentage inhibition of growth against KB-C2 cells in the presence of colchicine(0.1 ug/mL) was determined when administered at 3 ug/mL
Outline: (§2)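 Multidrug-resistant KB-C2 cells were selected from KB-3-1 and kept in colchicine-containing RPMI 1640 with glutamine, kanamycin and 10% newborn calf serum. 10,000 cells per well were preincubated 24 h at 37 °C in 5% CO2. Colchicine plus the test sample were added together and incubated 48 h. Growth was read by MTT (3 h), with the formazan extracted in DMSO.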

KB [5] = test: Percentage inhibition of growth against KB-C2 cells in the presence of colchicine(0.1 ug/mL) was determined when administered at 1 ug/mL; outline: as §2
KB [6] = test: Percentage inhibition of growth against KB-C2 cells in the presence of colchicine(0.1 ug/mL) was determined when administered at 10 ug/mL; outline: as §2
KB [7] = test: Percentage inhibition of growth against KB-C2 cells in the presence of colchicine (0.1 ug/mL) was determined when administered at 3 ug/mL; outline: as §2

| SMILES | Growth inhibition (KB 3-1 [1]) | Growth inhibition (KB 3-1 [2]) | Growth inhibition (KB 3-1 [3]) | Growth inhibition (KB [4]) | Growth inhibition (KB [5]) | Growth inhibition (KB [6]) | Growth inhibition (KB [7]) |
| --- | --- | --- | --- | --- | --- | --- | --- |
| CC(C)CC(=O)OC[C@H]1O[C@@](COC(=O)CC(C)C)(O[C@H]2O[C@H](CO)[C@@H](OC(=O)CC(C)C)[C@H](O)[C@H]2OC(=O)CC(C)C)[C@@H](OC(=O)CC(C)C)[C@@H]1OC(=O)CC(C)C | 2% | 40% | 10% | 79% | 39% | 88% | – |
| CC(C)CC(=O)OC[C@H]1O[C@H](O[C@]2(COC(=O)CC(C)C)O[C@H](COC(=O)CC(C)C)[C@@H](OC(=O)CC(C)C)[C@@H]2OC(=O)CC(C)C)[C@H](OC(=O)CC(C)C)[C@@H](O)[C@@H]1O | 18% | 93% | 16% | 60% | 23% | 92% | – |
| CC(C)CC(=O)OC[C@H]1O[C@@](COC(=O)CC(C)C)(O[C@H]2O[C@H](CO)[C@@H](O)[C@H](O)[C@H]2OC(=O)CC(C)C)[C@@H](OC(=O)CC(C)C)[C@@H]1OC(=O)CC(C)C | 10% | 92% | 21% | 76% | 40% | 93% | – |
| CC(C)CC(=O)O[C@@H]1[C@@H](OC(=O)CC(C)C)[C@@H](O[C@]2(CO)O[C@H](CO)[C@@H](OC(=O)CC(C)C)[C@@H]2OC(=O)CC(C)C)O[C@H](CO)[C@H]1OC(=O)CC(C)C | 9% | 98% | 8% | – | 65% | 97% | 92% |
| CC(C)CC(=O)OC[C@H]1O[C@@](COC(=O)CC(C)C)(O[C@H]2O[C@H](CO)[C@@H](O)[C@H](OC(=O)CC(C)C)[C@H]2OC(=O)CC(C)C)[C@@H](OC(=O)CC(C)C)[C@@H]1OC(=O)CC(C)C | 6% | 66% | 16% | 53% | 18% | 94% | – |
| CC(C)CC(=O)OC[C@H]1O[C@@](COC(=O)CC(C)C)(O[C@H]2O[C@H](COC(=O)CC(C)C)[C@@H](OC(=O)CC(C)C)C(OC(=O)CC(C)C)[C@H]2OC(=O)CC(C)C)[C@@H](OC(=O)CC(C)C)[C@@H]1OC(=O)CC(C)C (stereo partly specified) | 10% | 25% | 15% | 12% | 4% | 24% | – |
